TCR CD3 inh: blocks the human TCR-CD3 interaction. actives 0.37% (n = 360,000). TAMRA-labeled TCR probe fluorescence, biochemical. AID 651800. inhibition, % at 9.4 µM;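 further: recombinant mutant TCR 2C K166C tagged with TAMRA read by polarization; 0% = receptor in buffer alone and 100% = receptor with positive control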
PRMT1 FP inh: blocks human protein arginine methyltransferase 1 | Q99873 | recombinant PRMT1, activity-based probe fluorescence polarization | inhibition, % at 2.79 µM | actives 1.3% (n = 370,000);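 active means inhibition above about 21% made by adding two undisclosed values, limit read from the data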
ABHD4 inh: inhibitors of mouse ABHD4. Q8VD66. AID 720543. purified mABHD4, FP-Rh probe fluorescence polarization. inhibition, % at 8.92 µM. actives 0.54% (n = 370,000);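 active means inhibition exceeding the mean over every tested compound plus 3 SD, cut at about 30% in these data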;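 further: 0% = plate median of compound wells and 100% = S159A mutant with DMSO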
Target sequence (Q8VD66 whole entry, looked up): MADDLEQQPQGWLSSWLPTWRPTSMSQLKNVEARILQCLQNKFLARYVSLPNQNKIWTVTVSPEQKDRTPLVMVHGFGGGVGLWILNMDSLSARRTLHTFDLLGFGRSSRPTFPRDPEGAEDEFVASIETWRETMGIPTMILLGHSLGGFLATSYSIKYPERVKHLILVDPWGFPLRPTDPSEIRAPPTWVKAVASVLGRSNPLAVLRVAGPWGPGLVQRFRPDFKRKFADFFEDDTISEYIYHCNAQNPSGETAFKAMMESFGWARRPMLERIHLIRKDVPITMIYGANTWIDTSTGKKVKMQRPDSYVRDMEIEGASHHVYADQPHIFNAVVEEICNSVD
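Assay system: mouse ABHD4 enzyme, wild type / Also added: fluorescent activity-based probe FP-Rh / Doses: single nominal dose of 8.92 µM, 0.89% DMSO final / Timing: 45 min compound pre-incubation plus 60 min probe step, 25 °C / Signal: FP readout, ex 525 nm / em 598 nm / Control set: S159A mutant/DMSO as 100%, compound-well median as 0%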
rCAG binder: molecules binding r(CAG) RNA repeats | r(CAG) RNA repeat, TO-PRO-1 dye displacement fluorescence | inhibition, % at 3 µM | actives 1.3% (n = 370,000) | AID 651821;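 active means inhibition above the plate cutoff, the mean of all test compounds on that plate plus 3 SD, cut at about 35% in these data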;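 further: 0% = DMSO alone and 100% = 100 µM mitoxantrone as full dye displacement; higher means more dye released from RNA so lower well fluorescence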
HTRA1 inh: inhibitors of human serine peptidase HTRA1; Q92743; recombinant HTRA1, FP-rhodamine activity-based probe, fluorescence polarization; inhibition, % at 5.96 µM; actives 0.5% (n = 340,000); AID 504803; in the data active means inhibition above about 36%;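 further: 0% = enzyme with DMSO and 100% = wells lacking enzyme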
SIAE primary: human SIAE inhibition, primary screen; SIAE FP-Rh probe binding, fluorescence polarization; inhibition, % at 9.66 µM; actives 0.69% (n = 370,000); AID 1053197;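 active means inhibition above a cutoff: mean of compounds within the control limits plus 3 SD of those, cut at about 17% in these data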;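 further: 0% = plate median of compound wells and 100% = probe without SIAE protein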
BSA probe FL: interferes with TAMRA-BSA probe, flagging TCR-CD3 hits | inhibition, % at 9.4 µM | AID 652035 | actives 10% (n = 1,200) | shares compounds with TCR CD3 inh | TAMRA-labeled BSA probe fluorescence counterscreen; in the data active means inhibition above about 23%;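 further: 0% = buffer low control and 100% = reference high control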
TCR-CD3 conf: TCR-CD3 interaction inhibition, confirmation. shares compounds with TCR CD3 inh. TAMRA-labeled TCR probe fluorescence binding assay. inhibition, % at 9.4 µM. actives 48% (n = 1,200)
The depositor's hits bear a star; . = no result given; + = active, no number. This is a sample that favours compounds with a hit; in the whole collection about 3.5% have one here. Unless noted, no stated cut-off is given here; in the data, active means inhibition above about 19%; inactive means the rest.

SMILES	TCR CD3 inh	PRMT1 FP inh	ABHD4 inh	rCAG binder	HTRA1 inh	SIAE primary	BSA probe FL	TCR-CD3 conf
CCOC(=O)[C@@]12CN(C(=O)OC(C)(C)C)CC=C1N(Cc1ccc(OC)cc1)C(=O)[C@H]2CC(=O)NCc1ccc(C)o1	.	8	7	6	.	8	.	.
Cc1cc(Br)cc(/C=N/NC(=O)c2ccc3c(c2)OCO3)c1O	29*	1	4	13	26	5	-12	34*
CC1(C)c2ccccc2N(CC(N)=O)C12C=Cc1ccccc1O2 (stereo not drawn)	-3	-1	-32	1	-24	-14	.	.
Nc1ccc2nc(-c3cccc(-c4nc5ccc(N)cc5[nH]4)n3)[nH]c2c1	24*	2	13	15	5	-3	-50	47*
CN(Cc1ccccc1)C(=O)OCc1cn(Cc2cccc(C(F)(F)F)c2)nn1	.	-2	-5	-1	.	-2	.	.
O=C(NNC(=O)c1ccc(O)cc1O)c1ccc(-c2ccccc2)cc1	28*	-2	4	13	24	2	-9	22*
CN(CCc1ccccc1)C(=O)c1ccc2c(c1)ncn2C1CCCCC1	.	6	4	2	.	-3	.	.
CCNc1nc(NC(C)C)nc(N(C#N)CC(=O)OC)n1	22*	1	-8	15	3	5	4	4
O=C(Nc1nc2ncccn2c1-c1ccc(C(F)(F)F)cc1)C1CC1	.	-5	7	0	.	-3	.	.
O=C1CCCC2=C1C1(CCCC1)N=C(Nc1nc3cc(Br)ccc3o1)N2	.	3	2	.	.	-4	.	.
O=C(c1ccccc1)c1ccc2nc(-c3ccc(NC(=O)c4ccccc4Br)cc3)[nH]c2c1	34*	-2	-88	16	-82	-110	12	12
CCOc1ncccc1C(=O)N1CCN(S(=O)(=O)c2ccccc2)CC1	0	-5	-2	-3	-2	-1	.	.
COc1ccc(Br)cc1CN(C)C(=O)Cc1ccc(S(=O)(=O)N2CCOCC2)s1	2	-3	6	-1	-7	-6	.	.
Oc1csc(Cc2nc(-c3ccccc3F)cs2)n1	6	7	29	16	1	1	.	.
O=C(NCC(O)c1ccc([N+](=O)[O-])cc1)C1=COCCO1 (stereo not drawn)	+	1	0	0	1	2	0	1
COc1ccc(C2C(C(=O)Nc3c(C)cccc3C)CCC(=O)N2c2ccc(OC)cc2)cc1 (stereo not drawn)	.	5	0	8	.	0	.	.
Cc1ccc(C(=O)NNC(=O)c2ccc3ccccc3c2O)cc1	43*	6	11	12	-2	-2	-6	34*
O=C(NNC(=O)C1CCN(S(=O)(=O)c2ccccc2C(F)(F)F)CC1)c1ccccc1O	31*	-2	6	10	11	9	-7	23*
COc1ccc(C(=O)NNC(=O)c2ccc3ccccc3c2O)cc1	38*	0	6	2	4	14	-11	38*
CN(C)S(=O)(=O)c1cccc(NC(=O)COC(=O)c2cccc(S(=O)(=O)N3CCc4ccccc4C3)c2)c1	42*	0	-43	20	-32	-7	26*	54*
O=C(c1cc(Cl)cc(Cl)c1)N1CC[C@H]2[C@H](CCCN2Cc2ccccc2)C1	.	2	4	2	.	-1	.	.
CCN(C(=O)c1c(N)cnn1C)c1ccccc1	0	-2	5	0	1	7	.	.
CC1(C(=O)NS(=O)(=O)c2ccc(C#N)cc2)CCN1C(=O)c1cccc2ccccc12 (stereo not drawn)	-1	2	7	11	.	0	.	.
COc1cc(C2NC(=O)CCC2[N+](=O)[O-])cc(OC)c1OC (stereo not drawn)	23*	2	-8	2	-1	-3	-2	-3
O=C(Cc1ccccc1)N/N=C/c1cc(Br)cc(Cl)c1O	30*	0	5	14	18	14	-14	18
SMILES	TCR CD3 inh	PRMT1 FP inh	ABHD4 inh	rCAG binder	HTRA1 inh	SIAE primary	BSA probe FL	TCR-CD3 conf
COc1cc(Cl)cc(/C=N\NC(=O)c2ccc3c(c2)OCO3)c1O	-5	-2	21	11	10	-5	.	.
O=C(NC1CCCCN(Cc2cccc(C(F)(F)F)c2)C1=O)c1ccc(F)c(F)c1 (stereo not drawn)	.	-1	-4	-3	.	-3	.	.
CC(C)CC1NC(=O)c2ccc(Cl)cc2-n2c1nc1cc(F)ccc1c2=O (stereo not drawn)	170*	0	-10	0	.	0	5	-2
COc1ccccc1OCC(=O)N/N=C/c1c(O)ccc2ccccc12	20*	6	21	10	4	5	-9	18
CCOC(=O)C1=CCN(S(=O)(=O)c2cccc(Cl)c2)C1c1cccc(F)c1 (stereo not drawn)	65*	-1	-8	-1	.	-6	5	4
NC(=O)[C@H]1CC2(CC(c3cccc(NC(=O)COc4ccc(Cl)cc4)c3)=NO2)CN1C(=O)C(c1ccccc1)c1ccccc1 (stereo partly drawn)	32*	-3	-75	13	-90	-82	4	23*
COc1ccc(NC(=O)CSCC(=O)Nc2sccc2C#N)cc1	21*	6	23	8	11	6	9	5
O=C(CN1CCN(S(=O)(=O)c2ccc(F)cc2)CC1)c1ccc(O)c(O)c1	-1	7	10	7	13	8	.	.
COc1cc(OC)c(N(C)S(=O)(=O)c2cccc(C(=O)OCC(=O)c3c[nH]c4ccccc34)c2)cc1Cl	38*	0	-88	27	-89	-108	4	18
CC(C)Cc1nnc(NC(=O)CCC(=O)NC2CCCCC2)s1	20*	2	5	0	4	3	-2	-1
CCOc1ccc(S(=O)(=O)NCCC(=O)NCCCSc2ccccc2)cc1	43*	0	-2	-8	-12	1	-1	2
CCN(CC)c1ccc(/C=C2/C(=O)ON=C2C)cc1	-2	-17	-3	-43	-1	-14	.	.
Oc1ccccc1-c1cnc2cccnn12	24*	-2	4	0	.	4	-2	-1
Cc1ccc(OCC(=O)c2c(N)n(C)c(=O)n(C)c2=O)c([N+](=O)[O-])n1	36*	6	13	13	6	9	1	26*
O=C(N/N=C/c1cccc([N+](=O)[O-])c1O)c1cccs1	29*	1	23	7	9	7	-10	31*
